# Experimental data from ChEMBL document CHEMBL3779804, “Novel Ferroptosis Inhibitors with Improved Potency and ADME Properties” (J Med Chem, 2016).
# Assays:
# [1] = Antiferroptotic activity in human IMR32 neuroblastoma cells assessed as inhibition of erastin-induced cell death preincubated for 1 hr before erastin stimulation and measured after 13 hrs by fluorescence plate reader method; type: functional; conditions: IMR-32
# Procedure, shortened: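 Human IMR-32 neuroblastoma cells seeded at 25,000/well, next day pretreated 1 h in triplicate with a 1/3 dilution series (5 μM to 0.68 nM) plus Sytox Green (1.6 μM), then stimulated with erastin (10 μM). Sytox Green fluorescence (ex 485/em 520 nm) read after 13 h; Triton-X100 (0.05%) lysis as 100% death reference; % death background-corrected; IC50 determined.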
# [2] = Kinetic solubility of the compound in PBS buffer at pH 7.4 after 2 hrs at 37 deg C by turbidimetric analysis; type: physicochemical; conditions: read-out: Kinetic_solubility
# Procedure, shortened: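 Turbidimetric kinetic solubility by UV-vis reading; final test concentrations 3.125–200 μM, from DMSO solution diluted into 10 mM PBS pH 7.4.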
# [3] = Half life in human liver microsomes by LC/MS/MS analysis; type: ADME
# Procedure, shortened: (§1)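 Compound incubated with liver microsomes (CYP450 and other NADP-dependent enzymes); parent loss monitored and expressed as half-life in min.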
# [4] = Half life in mouse liver microsomes by LC/MS/MS analysis; type: ADME; procedure, shortened: as §1
# [5] = Stability in human plasma assessed as percentage recovery after 6 hrs by LC/MS/MS analysis; type: ADME, cell-free; conditions: read-out: Drug recovery
# Procedure, shortened: (§2)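 Compound incubated in plasma up to 6 h; result given as percentage of parent compound remaining.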
# [6] = Stability in mouse plasma assessed as percentage recovery after 6 hrs by LC/MS/MS analysis; type: ADME, cell-free; conditions: read-out: Drug recovery; procedure, shortened: as §2
# [7] = Antiferroptotic activity in human HT1080 cells assessed as inhibition of erastin-induced cell death by Alamar blue assay; type: functional, cell-based; conditions: HT-1080
# [8] = Antiferroptotic activity in human HT1080 cells assessed as inhibition of erastin-induced cell death; type: functional, cell-based; conditions: HT-1080
# [9] = Antiferroptotic activity in human HT1080 cells assessed as inhibition of erastin-induced cell death by cell based assay; type: functional; conditions: HT-1080
# [10] = Half life in C57BL/6 mouse plasma; type: ADME, cell-free
# [11] = Intrinsic clearance in C57BL/6 mouse liver microsomes; type: ADME
SMILES,IC50 [1],further results
CCOC(=O)c1ccc(NC2CCCCC2)c(N)c1,18 nM,solubility kinetic at 2 h [2]: > 200 µM; half-life [3]: 6.9 min; half-life [4]: 1.9 min; remaining at 6 h [5]: 100%; remaining at 6 h [6]: 0%; IC50 [7]: 95 nM
CCOC(=O)c1ccc(NC2CCCCC2)c(NCc2ccccc2)c1,–,IC50 [8]: 6 nM
CNS(=O)(=O)c1ccc(NC2C3CC4CC(C3)CC2C4)c(NCc2ccccc2)c1 (centres undefined),4.9 nM,–
CCNS(=O)(=O)c1ccc(NC2CC3CCC2C3)c(NCc2ccccc2)c1 (centres undefined),3 nM,–
CCNS(=O)(=O)c1ccc(NC2CCCCCCC2)c(NCc2ccccc2)c1,2.4 nM,–
CCNS(=O)(=O)c1ccc(NC2CCCC2)c(NCc2ccncc2)c1,36 nM,–
CCNS(=O)(=O)c1ccc(NC2CCCCC2)c(N)c1,67 nM,solubility kinetic at 2 h [2]: 12.5 µM; half-life [3]: 37 min; half-life [4]: 31 min; remaining at 6 h [5]: 81.9%; remaining at 6 h [6]: 86.2%
CC(C)(C)NS(=O)(=O)c1ccc(NC2CCCCC2)c(NCc2ccncc2)c1,11 nM,–
CNS(=O)(=O)c1ccc(NC2CCCCC2)c(N)c1,76 nM,–
CCNC(=O)c1ccc(NC2C3CC4CC(C3)CC2C4)c(NCc2ccncc2)c1 (centres undefined),3.4 nM,solubility kinetic at 2 h [2]: 25 µM; half-life [3]: 16 min; half-life [4]: 30 min; remaining at 6 h [5]: 100%; remaining at 6 h [6]: 100%
CCNS(=O)(=O)c1ccc(NC2CC3CCC2C3)c(NCc2ccncc2)c1 (centres undefined),9.4 nM,–
CNS(=O)(=O)c1ccc(NC2C3CC4CC(C3)CC2C4)c(NCc2ccncc2)c1 (centres undefined),6.4 nM,–
CCNC(=O)c1ccc(NC2CCCCC2)c(NCc2ccccc2)c1,21 nM,–
COC(=O)c1ccc(NC2CCCCC2)c(N)c1,34 nM,–
CCNS(=O)(=O)c1ccc(NC2C3CC4CC(C3)CC2C4)c(N)c1 (centres undefined),17 nM,–
CCNS(=O)(=O)c1ccc(NC2CCCCCCC2)c(N)c1,9.3 nM,–
CC(C)(C)NS(=O)(=O)c1ccc(NC2CCCCC2)c(NCc2ccccc2)c1,6.2 nM,–
CCNC(=O)c1ccc(NC2CCCCC2)c(NCc2ccncc2)c1,26 nM,–
CCNS(=O)(=O)c1ccc(NC2CCCCC2)c(NCc2ccccc2)c1,4 nM,solubility kinetic at 2 h [2]: 12.5 µM; half-life [3]: 88 min; half-life [4]: 187 min; remaining at 6 h [5]: 100%; remaining at 6 h [6]: 98.6%
CCNC(=O)c1ccc(NC2C3CC4CC(C3)CC2C4)c(NCc2ccccc2)c1 (centres undefined),6.5 nM,–
CCNC(=O)c1ccc(NC2C3CC4CC(C3)CC2C4)c(N)c1 (centres undefined),14 nM,–

SMILES,IC50 [1],further results
CC(C)(C)NS(=O)(=O)c1ccc(NC2C3CC4CC(C3)CC2C4)c(N)c1 (centres undefined),6 nM,–
CCNS(=O)(=O)c1ccc(NC2CC2)c(NCc2ccncc2)c1,128 nM,–
CC(C)(C)NS(=O)(=O)c1ccc(NC2C3CC4CC(C3)CC2C4)c(NCc2ccncc2)c1 (centres undefined),5.2 nM,–
CCNS(=O)(=O)c1ccc(NC2CCCC2)c(NCc2ccccc2)c1,8.2 nM,–
CCNS(=O)(=O)c1ccc(NC2C3CC4CC(C3)CC2C4)c(NCc2ccccc2)c1 (centres undefined),3.5 nM,solubility kinetic at 2 h [2]: 12.5 µM; half-life [3]: 36 min; half-life [4]: 31 min; remaining at 6 h [5]: 100%; remaining at 6 h [6]: 99.4%
CCNS(=O)(=O)c1ccc(NC2CC2)c(N)c1,76 nM,–
CCNS(=O)(=O)c1ccc(NC2CC2)c(NCc2ccccc2)c1,61 nM,–
CCNS(=O)(=O)c1ccc(NC2CCCCC2)c(NCc2ccncc2)c1,23 nM,–
Nc1cc(C(=O)O)ccc1NC1CCCCC1,210 nM,–
CC(C)(C)OC(=O)c1ccc(NC23CC4CC(CC(C4)C2)C3)c(/N=C\c2cncnc2)c1,–,IC50 [9]: 350 nM; half-life [10]: ≥ 120 min; CLH [11]: < 0.5 mL/min/g
CNS(=O)(=O)c1ccc(NC2CCCCC2)c(NCc2ccncc2)c1,15 nM,–
CCNS(=O)(=O)c1ccc(NC2CCCCCCC2)c(NCc2ccncc2)c1,22 nM,–
CCNS(=O)(=O)c1ccc(NC2CC3CCC2C3)c(N)c1 (centres undefined),28 nM,–
CCNS(=O)(=O)c1ccc(NC2C3CC4CC(C3)CC2C4)c(NCc2ccncc2)c1 (centres undefined),3.9 nM,solubility kinetic at 2 h [2]: 12.5 µM; half-life [3]: 64 min; half-life [4]: 26 min; remaining at 6 h [5]: 100%; remaining at 6 h [6]: 100%
CNS(=O)(=O)c1ccc(NC2C3CC4CC(C3)CC2C4)c(N)c1 (centres undefined),11 nM,–
CC(C)(C)NS(=O)(=O)c1ccc(NC2C3CC4CC(C3)CC2C4)c(NCc2ccccc2)c1 (centres undefined),3.4 nM,–
CC(C)(C)NS(=O)(=O)c1ccc(NC2CCCCC2)c(N)c1,27 nM,–
CNS(=O)(=O)c1ccc(NC2CCCCC2)c(NCc2ccccc2)c1,3.7 nM,–
CCNS(=O)(=O)c1ccc(NC2CCCC2)c(N)c1,82 nM,–
CCNC(=O)c1ccc(NC2CCCCC2)c(N)c1,88 nM,–
